Assay results gathered from unrelated publications.
Cell line: PC-3
Read-out: cell growth or viability

`COc1ccc(-c2cc(-c3cc(OC)ccc3OC)c3c(=O)n(C)c(=O)n(C)c3n2)cc1` gave an IC50 of 24.6 µM (MTT; 48 h).
For `C=CC(=O)c1cccnc1Nc1cc(C(F)(F)F)ccc1OC`, the GI50 was 5.58 µM (SRB; 48 h).
For `Cc1nc(Nc2ccc3c(c2)C(C)(C)C(=O)N3)c2ccccc2n1`, the IC50 was 34.3 µM (MTT).
`C=CC(=O)c1cccnc1Nc1cccc(C(F)(F)F)c1` gave a GI50 of 11.4 µM (SRB; 48 h).
`COc1ccc(-c2cc(-c3ccccc3Cl)c3c(=O)n(C)c(=O)n(C)c3n2)cc1` has an IC50 of 6.79 µM (MTT; 48 h).
With `COc1cc2ncnc(Nc3ccc4c(c3)/C(=C/c3ccccc3)C(=O)N4)c2cc1OC` the IC50 was 4.17 µM (MTT).
With `CC(=NNC(=O)COc1ccc2c(C)c(Cc3ccccc3)c(=O)oc2c1C)c1ccc(Br)cc1` the viability was 3.08% (MTT; 250 µg/mL).
The GI50 of `O=C(NO)c1ccc(CNc2nc3cccc(-c4ccc5c(c4)OCO5)n3n2)cc1` is reported as 0.63 µM (SRB).
`COc1cc2ncnc(Nc3ccc4c(c3)/C(=C/c3cccc(Cl)c3)C(=O)N4C)c2cc1OC` gave an IC50 of 22.2 µM (MTT).
For `Cc1nc2ccc(CN(C)c3ccc(C(=O)N[C@@H](CCC(=O)O)C(=O)O)s3)cc2c(=O)[nH]1`, the IC50 was 3.09 µM (MTT; 48 h).
`CCc1c(C)c2ccc(OCC(=O)NNC(=S)Nc3ccccc3)c(C)c2oc1=O` has a viability of 2.47% (MTT; 1000 µg/mL).
The GI50 of `C=CC(=O)c1cccnc1Nc1cc(C(F)(F)F)ccc1OCc1ccccc1` is reported as 19 µM (SRB; 48 h).
`CCOc1ccc2c(C)c(CC)c(=O)oc2c1C` gave a viability of 7.6% (MTT; 500 µg/mL).
`Cc1nc(Nc2ccc3c(c2)C(C)(C)C(=O)N3C)c2ccccc2n1` has an IC50 of 26.3 µM (MTT).
For `CCc1c(C)c2ccc(OCc3nnc(S)n3N)c(C)c2oc1=O`, the viability was 3.08% (MTT; 500 µg/mL).
`COc1ccc(-c2cc(-c3ccc(Cl)cc3)c3c(=O)[nH]c(=O)[nH]c3n2)cc1` has an IC50 of 5.24 µM (MTT; 48 h).
For `Cc1nc(Nc2ccc3c(c2)/C(=C/c2ccccc2)C(=O)N3Cc2ccccc2)c2ccccc2n1`, the IC50 was greater than 50 µM (MTT).
`COc1ccc(-c2cc(-c3ccc(Cl)cc3)c3c(=O)n(C)c(=O)n(C)c3n2)cc1` has an IC50 of 13.5 µM (MTT; 48 h).
The IC50 of `Cc1nc(Nc2ccc3c(c2)/C(=C/c2ccccc2Cl)C(=O)N3)c2ccccc2n1` is reported as 2.45 µM (MTT).
The viability of `Cc1c(Cc2ccccc2)c(=O)oc2c(C)c(OCC(=O)NN=Cc3ccccc3)ccc12` is reported as 14.1% (MTT; 250 µg/mL).
For `COc1ccc(-c2cc(-c3c(OC)cccc3OC)c3c(=O)[nH]c(=O)[nH]c3n2)cc1`, the IC50 was 41.5 µM (MTT; 48 h).
`Cc1c(Cc2ccccc2)c(=O)oc2c(C)c(OCC(=O)NN=Cc3ccc([N+](=O)[O-])cc3)ccc12` gave a viability of 5.03% (MTT; 500 µg/mL).
`Cc1ccc(-c2cc(-c3ccc(N(C)C)cc3)c3c(=O)[nH]c(=O)[nH]c3n2)cc1` has an IC50 of 17.4 µM (MTT; 48 h).
For `Cc1c(Cc2ccccc2)c(=O)oc2c(C)c(OCC(=O)NN=Cc3ccc(Cl)cc3)ccc12`, the viability was 5.27% (MTT; 500 µg/mL).
For `CCCOc1nc(-c2cccc(O)c2)cc(-c2cc3cc(OC)ccc3nc2N2CCOCC2)c1C#N`, the IC50 was 0.0639 µM (MTT; 72 h).
